Screens (PubChem)
H69AR growth 86K: proliferation blockers of H69AR lung cancer cells, primary screen, cell-based, human, 86K library. H69AR lung tumor viability, ATP luminescence, 72 h; stronger effect = lower value. viability, % at 10 µM. 85,000 tested, 6% active. AID 598, 2007;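 active = viability at or below 40%; inactive = viability above 40%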;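 note: multidrug resistant small cell line overexpressing MRP-1 efflux transporter; 100% = mean luminescence of untreated control wells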
HCT116 bCat-KO: primary screen for growth suppressors in beta-catenin knockout HCT116 cells (colon tumor, human); 140,000 tested, 1.5% active; HCT116 beta-catenin knockout viability, CellTiter-Glo, 60 h; stronger effect = lower value; viability, % at 10 µM;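 active = viability at or under a set limit, the compound median less 4 SD, cut at about 6% in these data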;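 note: 0% = Hyamine 1622 control at 20 µM and 100% = untreated cell control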
Fibroblast inh: antiproliferative effect on LL 47 fibroblasts – human, LL 47 cells, CellTiter-Glo luminescence, primary screen. LL 47 human lung fibroblast viability, ATP luminescence; stronger effect = lower value. viability, % at 10 µM. 85,000 tested, 1.1% active;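 active = viability at or below 50% in the single dose screen; inactive = viability above 50%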;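 note: compound exposure lasted 72 h before the ATP readout; 100% = median luminescence of untreated cell-only wells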
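Test system: LL 47 human lung fibroblasts / Quantity: 1,150 cells in each well / Medium: IMEM growth medium with 15% fetal bovine serum / Incubation: 72 h compound exposure at 37 °C after overnight plating / Detection: CellTiter-Glo luminescence measuring cellular ATP / Read-out: % viability versus median cells-only luminescence / Benchmarks: cell-only wells, no compound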
HUVEC prolif 384: inhibitors of HUVEC proliferation, primary screen, cell-based, 384-well. 86,000 tested, 1.1% active. AID 648, 2007. CellTiter-Glo luminescence, 72 h; stronger effect = lower value. viability, % at 10 µM (by protocol);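 active = viability at or below 30%; inactive = viability above 30%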;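 note: 100% = median luminescence of DMSO-only cell control wells on each plate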
PTEN del growth: growth suppression of PTEN-null HCT116, primary screen, cell-based, CellTiter-Glo; viability, % at 10 µM; 140,000 tested, 1.2% active; HCT116 PTEN-null viability, 60 h; stronger effect = lower value;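 active = viability at or below a set limit, 4 SD under the median of all tested compounds, cut at about 3.7% in these data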;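 note: PTEN knockout HCT116 line with beta catenin targeted HCT116 as companion control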
Pyk2 oligo antag: antagonists of Pyk2 self-association, primary screen, Q293 cells, FERM NanoBiT luminescence, HTS; z-score (the deposit names both 25 µM and 10 µM); 99,000 tested, 0.83% active; stronger effect = lower value;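 active = Z-score of -3 or lower, scaled per plate to the spread of control and sample wells; inactive = z-score above -3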;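 note: negative z-score means lost luminescence so less FERM oligomerization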
Target sequence (Q14289 whole entry, looked up): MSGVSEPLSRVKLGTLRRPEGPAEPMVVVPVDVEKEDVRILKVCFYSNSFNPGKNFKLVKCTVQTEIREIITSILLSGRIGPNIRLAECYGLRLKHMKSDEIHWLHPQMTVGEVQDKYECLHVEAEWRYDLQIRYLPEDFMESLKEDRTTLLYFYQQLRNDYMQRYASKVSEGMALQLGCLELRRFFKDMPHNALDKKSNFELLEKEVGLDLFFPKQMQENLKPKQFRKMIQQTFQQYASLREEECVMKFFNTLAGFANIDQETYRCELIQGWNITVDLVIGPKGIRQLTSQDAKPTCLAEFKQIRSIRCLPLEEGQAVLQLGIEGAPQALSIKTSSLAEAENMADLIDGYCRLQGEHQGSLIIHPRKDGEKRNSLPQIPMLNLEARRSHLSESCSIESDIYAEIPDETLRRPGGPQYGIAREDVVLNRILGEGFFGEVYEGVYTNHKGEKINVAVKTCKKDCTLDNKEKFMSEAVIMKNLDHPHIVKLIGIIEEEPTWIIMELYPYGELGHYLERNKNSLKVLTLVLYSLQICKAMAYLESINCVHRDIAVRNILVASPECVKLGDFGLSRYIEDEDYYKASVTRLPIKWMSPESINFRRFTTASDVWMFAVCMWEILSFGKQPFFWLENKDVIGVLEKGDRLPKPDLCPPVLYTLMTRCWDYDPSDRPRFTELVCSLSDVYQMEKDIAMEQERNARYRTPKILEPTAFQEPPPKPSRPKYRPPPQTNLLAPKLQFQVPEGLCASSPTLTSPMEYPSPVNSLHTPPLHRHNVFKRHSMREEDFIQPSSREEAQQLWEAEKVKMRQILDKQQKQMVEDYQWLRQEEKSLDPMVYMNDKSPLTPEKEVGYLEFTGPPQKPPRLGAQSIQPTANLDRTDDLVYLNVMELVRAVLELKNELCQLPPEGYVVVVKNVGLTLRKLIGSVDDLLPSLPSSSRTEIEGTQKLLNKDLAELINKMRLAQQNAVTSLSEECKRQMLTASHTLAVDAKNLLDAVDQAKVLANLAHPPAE
* marks the source's active call; other numbers are inactive results; . = not tested or not shown. Many of the other results were omitted from the sample, so hits are more common in it than they were.

SMILES	H69AR growth 86K	HCT116 bCat-KO	Fibroblast inh	HUVEC prolif 384	PTEN del growth	Pyk2 oligo antag
S=C1SCN(Cc2ccccn2)CN1Cc1ccco1	.	26	94	82	36	0.14
CCOC(=O)C1=C(Cn2cnc3ccccc32)NC(=O)NC1c1cc(C)ccc1C (stereo not drawn)	16*	53	95	96	40	-1.4
CC(=O)c1c(C)[nH]c(C(=O)N2CCN(C(=O)c3ccco3)CC2)c1C	91	95	95	96	88	0.8
COc1ccccc1NC(=O)CSc1nnnn1-c1ccc(C)cc1	83	86	101	88	103	-1.6
O=C(/C=C/c1ccncc1)c1ccc(NC(=O)c2ccccc2F)cc1	.	1.2*	.	.	2.0*	.
CCc1ccc(N2C(=O)c3sc4nnc(-c5ccccc5)c(=O)n4c3C2=O)cc1	30*	101	61	81	86	-0.38
Cc1ccc(Cn2c(=O)n(CCC(=O)NCc3ccc4c(c3)OCO4)c(=O)c3ccccc32)cc1	99	93	102	95	91	0.92
CC(C)C[C@H](NC(=O)OC(C)(C)C)c1n[nH]c(=S)n1N	.	96	.	.	107	.
CCOC(=O)c1ccc(N=Cc2nc(-c3ccccc3)oc2OC(C)=O)cc1	19*	90	97	55	94	1.4
Cc1cc(NC(=O)CSc2ccc(Cl)cc2)no1	83	101	105	83	99	0.86
CCOC(=O)c1[nH]c(C)c(C(=O)c2ccc(C)cc2)c1C	29*	14	46*	41	.	-1.7
CCn1c(SCC(=O)Nc2nc(C)cs2)nnc1C(NC(=O)c1ccccc1Cl)C(C)C (stereo not drawn)	38*	95	99	94	93	-0.1
COc1ccc(S(=O)(=O)N2CCC(C(=O)NCc3ccccn3)CC2)cc1C	87	83	100	103	93	-0.09
O=[N+]([O-])c1cc(Br)c(O)c(/C=N/Nc2nnnn2-c2cccc3ccccc23)c1	.	81	.	.	85	-2.3
Cc1cccc(Nc2nc(-c3ccc4c(c3)OCCO4)cs2)c1	22*	74	114	73	80	0.72
Cc1[nH][nH]c(=O)c1C(c1c(C)[nH][nH]c1=O)c1cn(Cc2ccccc2Cl)c2ccccc12	.	24	.	.	15	.
CCN(CC)c1ccc(C2NCC(c3ccc([N+](=O)[O-])cc3)O2)cc1 (stereo not drawn)	103	88	92	88	97	-3.2*
Clc1ccc(OCc2nc(-c3ccccn3)n[nH]2)cc1	2.2*	52	82	58	38	0.8
Cc1cc(C)n(-c2nc3c(c(=O)[nH]c(=O)n3C)n2CC(O)COc2ccccc2C)n1 (stereo not drawn)	68	92	99	92	93	-0.05
CCOc1cc2c(cc1OCC)C(c1ccccc1)N(c1ccccc1)C(=O)C2 (stereo not drawn)	.	43	.	.	51	.
CC(C)Cc1ccc(/C=C/C(=O)NC2CC2)cc1	.	95	.	.	97	.
Cc1cc(S(=O)(=O)N2CCN(c3ccccc3C)CC2)ccc1F	61	68	100	106	73	-3.6*
Nc1c2c(nc3ccc(Br)cc13)N(c1ccccc1)CC2	32*	76	94	78	63	-0.18
CCOC(=O)C1=C(N)n2c(s/c(=C\c3cccnc3)c2=O)=C(C(=O)OCC)C1c1cccnc1 (stereo not drawn)	54	.	96	92	.	.
O=C1[C@@H]2[C@H](Cc3ccc(O)cc3)N[C@]3(C(=O)Nc4ccccc43)[C@@H]2C(=O)N1c1ccc(F)cc1	112	88	96	99	97	-0.23
SMILES	H69AR growth 86K	HCT116 bCat-KO	Fibroblast inh	HUVEC prolif 384	PTEN del growth	Pyk2 oligo antag
CCN1CCCC1CN(Cc1cc2ccc(C)cc2[nH]c1=O)C(=S)Nc1ccc(OC)cc1 (stereo not drawn)	.	91	.	.	93	.
C/C(=N\OC(=O)c1ccccc1F)c1nccs1	.	108	.	.	93	0.01
Cc1c(CCC(C)C)c(-n2ccnc2C)n2c(nc3ccccc32)c1C#N	23*	72	100	105	74	0.18
CCOC(=O)c1c(C)n(C)c2ccc(OC(=O)c3ccc(N4C(=O)CCC4=O)cc3)cc12	.	103	.	.	102	.
CCCOc1ccccc1NC(=O)/C=C/C(N)=O	2.1*	101	60	86	106	0.34
COc1cccc(C2=CC(c3ccccc3)n3nnnc3N2)c1 (stereo not drawn)	.	7	.	.	6	0.94
COc1ccc(OC)c2[nH]c(=O)c(CCNC(=O)C3CCCCC3)cc12	74	110	98	92	113	0.53
CC1(C)CC2CC(C)(CN2C(=O)c2cc(-c3ccccc3O)on2)C1 (stereo not drawn)	16*	58	85	91	47	.
CN(C)C(=O)CSc1cccc2cccnc12	0.6*	4.3*	40*	72	6	-1.5
C=CCn1c(SCC(=O)c2[nH]c(C)c(C(=O)OC)c2C)nc2scc(-c3ccc(OC)c(OC)c3)c2c1=O	.	4.1*	.	.	2.5*	.
CC(=O)Nc1nc(S(=O)(=O)c2ccc(C)cc2)c(Cl)s1	78	85	101	110	87	-1.8
COc1ccc(NC(=O)c2cncc(Br)c2)cc1S(=O)(=O)N1CCCCC1	.	81	.	.	87	.
CC1(C)Cc2c(ccc3ccccc23)/C(=C/C#N)N1	.	88	.	.	91	-0.45
COc1ccc(C2c3c(oc4ccccc4c3=O)C(=O)N2CCN2CCOCC2)cc1OC (stereo not drawn)	83	.	99	102	.	.
O=C(CSc1cccc2cccnc12)N1CCCC1	0.0*	8	18*	64	8	-0.6
Cc1nn(C)c(C)c1NC(=O)CSc1nc(C2CC2)nc2c1cnn2-c1ccccc1	79	1.3*	43*	96	1.2*	0.29
O=C(NCCc1csc(-c2ccc(C(F)(F)F)cc2)n1)c1cccs1	89	71	97	83	35	.
c1ccc(CCNc2ncnc3nc[nH]c23)cc1	96	85	108	91	100	0.09
CCOC(=O)c1c(C)[nH]c(C(=O)CN2C(=O)NC(C)(c3ccc(C)cc3)C2=O)c1C (stereo not drawn)	39*	59	107	97	51	-1.1
Cc1ccc(C(=O)NC(=S)Nc2cc(-c3nc4ccccc4s3)ccc2C)cc1	.	20	.	.	9	2.1
CC1(C)Cc2c(c(N3CCOCC3)nc3sc4c(NCc5ccccc5)nnnc4c23)CS1	2.0*	7	18*	24*	3.2*	-1.6
Cc1ccc(-c2nnc(N3CCN(C(=O)c4ccco4)CC3)c3ccccc23)cc1	54	53	84	80	49	-1.2
Cc1ccc(S(=O)(=O)/C(C#N)=C/c2c(Oc3ccc(Cl)cc3)nc3c(C)cccn3c2=O)cc1	.	2.7*	.	.	2.0*	.
O=C(O)CS(=O)(=O)CC(=O)O	102	103	104	102	96	-0.74
COC(=O)[C@H](Cc1ccccc1)NC(=O)Nc1ccc(C)cc1	82	94	93	97	99	0.71
Cc1cccc(-c2nc(CSCC(=O)N3CCN(Cc4ccc5c(c4)OCO5)CC3)c(C)o2)c1	33*	12	95	88	18	1.6
